For 71 compounds, cytotoxicity results are on record in ChEMBL document CHEMBL4513216, “Probing the Open Global Health Chemical Diversity Library for Multistage-Active Starting Points for Next-Generation Antimalarials” (ACS Infect Dis, 2020).

Molecules are shown by their SMILES.

This data set can be described thus: Toxicity liver stage against HepG2, at 10uM. The format is cell-based. Also on record: test concentration 10 uM, cell line HepG2-A16-CD81EGFP. The note with it: human, HepG2-A16-CD81EGFP cells; read-out: INHIBITION
In short, it runs like this: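 Uninfected HepG2-A16-CD81EGFP cells, 3 × 10^3 per well, 1536-well, plated on prespotted compound at 10 μM final, parasite-free screening media added to match infected plates; puromycin 10 μM positive, DMSO 0.5% negative; run in parallel with 48 h PbLuc assay at 37 °C, 5% CO2; viability by CellTiter-Glo luminescence, normalized to controls.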
With `O=C(Cc1c(F)cccc1Cl)Nc1cc(N2CCOCC2)ncn1`, the cytotoxicity at 10 µM came to 3.36%.

For the compound `CC(=O)N1CCC2(CC1)CN(C(=O)C1CC1)c1ccc(F)cc12`, the cytotoxicity at 10 µM was determined as 2.05%. Turning to `CN1CCC2(CCN(C(=O)c3ccccc3)CC2)C1`, the cytotoxicity at 10 µM was -2.36%. As for `O=C1CC(c2ccccc2)c2sc(C(=O)O)c(-c3ccccc3)c2N1` (stereo unspecified), the figure is -2.31%. As for `CN1CCc2nc3c(c(N)c2C1)CCCN3C`, the figure is 11.3%; as for `Cc1cc(C)n(CCC(=O)N2CCCC(c3nc(C(C)C)no3)C2)n1` (stereo unspecified), 8.27%; as for `CN1CCCC(c2cccc(-c3ccccc3F)n2)C1` (stereo unspecified), 2.58%.

As for `CC(C)c1nccn1CCC(=O)N1CCCCC1c1ccn[nH]1` (stereo unspecified), the cytotoxicity at 10 µM was 6.16%.

For `Cn1nccc1C(=O)N1CCC(c2nnsc2S(C)(=O)=O)CC1`, the cytotoxicity at 10 µM was -4.22%.

On to `CCN(CC(=O)N(C)C)C(=O)c1ccc(-c2nc(C)cs2)cc1`, for which the cytotoxicity at 10 µM worked out at 6.98%. For `CC(Nc1nc2c(cnn2C)c(=O)[nH]1)c1ccccn1` (stereo unspecified), the cytotoxicity at 10 µM was 13.3%. In the case of `CS(=O)(=O)N1CCC(C(=O)N2CCOc3ccccc32)CC1`, the cytotoxicity at 10 µM is -0.595%. As for `CC(C)(C)OC(=O)NCCC(=O)N(CCC#N)Cc1ccco1`, the figure is 3.12%; as for `CCc1noc(CN(C)Cc2cc(Br)ccc2OC)n1`, 3.91%. For the compound `CCN(CC)Cc1ccc(CNC(=O)C(C)(C)n2cc(Br)cn2)cc1`, the cytotoxicity at 10 µM was 33.6%. As to `NC(=O)COc1ccc(CNCc2c(F)cccc2F)cc1`, the cytotoxicity at 10 µM is -5.03%. With `O=C(c1cc(Cl)c2c(c1)OCCCO2)N(CC1CCOC1)C1CC1` (stereo unspecified), the cytotoxicity at 10 µM was -4.09%. For `N#Cc1nccnc1N1CCC(CSc2ccccc2)C1` (stereo unspecified), the cytotoxicity at 10 µM worked out at 0.957%. With `CC(CC#N)N(C)Cc1ccccc1F` (stereo unspecified), the cytotoxicity at 10 µM came to 10.4%. As for `CCC1CN(CC(=O)NCC(C)C)CCO1` (stereo unspecified), the figure is 14.4%; as for `Cn1cnc2c1CCN(Cc1ccc(Cl)c3cccnc13)C2`, 10.6%; as for `O=C1CN(C(=O)CN(CC2CCC2)CC(F)(F)F)CCN1`, 0.821%.

Regarding `O=C(c1occc1CN1C(=O)Cc2ccccc21)N1CC(O)C1`, the cytotoxicity at 10 µM was -4.43%. For `CCN(C(=O)CCCOC)C(c1ccc(Cl)cc1)c1ccccn1` (stereo unspecified), the cytotoxicity at 10 µM was -7.25%.

With `CC(c1ccccc1)N(C)C(=O)CNCCn1cccn1` (stereo unspecified), the cytotoxicity at 10 µM stood at 4.58%. For `COCCN1CCN(Cc2nc(-c3ccoc3)no2)CC1`, the cytotoxicity at 10 µM came to 16%. As for `Cc1cccc(C(=O)N2C[C@H](NS(C)(=O)=O)[C@@H]3OCCC[C@@H]32)n1`, the cytotoxicity at 10 µM is -77.4%.

For the compound `Cc1cc(CN2CCC(c3cc(Cc4ccccc4)n[nH]3)CC2)[nH]n1`, the cytotoxicity at 10 µM was 7.54%. On to `COCCN1C[C@H](NC(=O)CCC(F)(F)F)[C@@H](C(C)C)C1`, for which the cytotoxicity at 10 µM was 5.25%. `O=C(NC1CCc2ccccc2C1)C1CCN(Cc2ccco2)CC1` (stereo unspecified): the cytotoxicity at 10 µM is -0.339%.

As for `Cc1cc(C)c2c(N3CCCN(C(=O)C4CCC4)CC3)ncnc2n1`, the cytotoxicity at 10 µM is -10.7%. For `CC(=O)Nc1ccc(CNCc2cccnc2N(C)C)cc1`, the cytotoxicity at 10 µM is -7.49%. For the compound `CC(=O)c1ccc(N2CCC3(CCC(=O)N(CCCO)C3)CC2)nc1`, the cytotoxicity at 10 µM was found to be 4.81%. As to `CC(C)[C@@H]1CN(c2ccc(F)cn2)C[C@H]1NS(C)(=O)=O`, the cytotoxicity at 10 µM was found to be 3.69%. Consider `Cn1ncc2c(N3CCC(F)(F)CC3)nc(-c3ccncc3)nc21`, for which the cytotoxicity at 10 µM was determined as 9.74%.

Turning to `O=C(O)C1(Cc2ccc(F)cc2F)CCCN(Cc2ccccn2)C1` (stereo unspecified), the cytotoxicity at 10 µM worked out at 7.65%. For the compound `COc1ccccc1-n1nc(-c2ccco2)n(CC(N)=O)c1=O`, the cytotoxicity at 10 µM was determined as 0.5%. As for `COCC(=O)N[C@H]1C[C@@H](C(=O)NCCc2cccc(Cl)c2)N(C)C1`, the figure is 1.72%; as for `CC(C)n1cnnc1Cn1c(=O)cnc2ccccc21`, -4.04%. As to `COc1ccc(-c2cc(CN)ccc2F)c(OC)c1OC`, the cytotoxicity at 10 µM came to 1.91%. Consider `CN(C)[C@H]1CCCCN(C(=O)c2cccc(N3CCS(=O)(=O)CC3)c2)C1`, for which the cytotoxicity at 10 µM is 2.45%. Take `Cc1ccc2c(C(=O)N(C)C)cc(-c3cnn(CCO)c3)nc2c1C`: the cytotoxicity at 10 µM is 3.69%. For `COCc1ncc(CN2CC[C@@](O)(COC)C(C)(C)C2)cn1`, the cytotoxicity at 10 µM was -2.79%. As for `CCCn1ncc(CN2CCCCC2CCCOC)c1C` (stereo unspecified), the cytotoxicity at 10 µM was -15.2%.

Take `O[C@H]1[C@H](n2cc(-c3cccnc3)nn2)c2ccccc2C12CCNCC2`: the cytotoxicity at 10 µM is -10.5%. Consider `Cc1ccc(NC2CCN(C(=O)C(C(C)C)n3cncn3)CC2)nn1` (stereo unspecified), for which the cytotoxicity at 10 µM is -3.01%. On to `Cc1nc(C)n(CC2CCCN(Cc3cccc(F)c3F)C2)n1` (stereo unspecified), for which the cytotoxicity at 10 µM is -10.3%.

On to `CC(C(=O)NCc1ccc(N2CCCCCC2)nc1)n1cncn1` (stereo unspecified), for which the cytotoxicity at 10 µM was -11.2%. As for `CCNC(=O)CN1CCN(Cc2nc3c(F)cccc3n2CC)CC1`, the figure is -11.5%; as for `CN1CCOC(CNCc2cccc(OC(F)(F)F)c2)C1` (stereo unspecified), -12%. With `CC1CN(C)CCN1C(=O)c1cnc2c(cnn2C2CCCC2)c1` (stereo unspecified), the cytotoxicity at 10 µM was -12.8%. In the case of `CCN1CCC(NC(=O)CN2CCCC2Cn2nc(C)nc2C)CC1` (stereo unspecified), the cytotoxicity at 10 µM was -12.7%. For the compound `CC(C)c1nnc2n1CCN(C(=O)c1ccnc(-n3ccnc3)c1)C2`, the cytotoxicity at 10 µM was -29%. The value for `Cc1nc(-c2ccccc2)n(CC(=O)NC(C)C)n1` was -14.1%; that for `COc1ccc(CNC(=O)Nc2cccnc2N2CCCC2)cc1OC` was -24.6%; that for `CC(=O)Nc1nc(CN(C)C2CCCN(c3cccnn3)C2)cs1` (stereo unspecified) was -11.1%.

Turning to `COC(=O)C(NC(=O)c1ccco1)c1cc(F)ccc1F` (stereo unspecified), the cytotoxicity at 10 µM is -11.5%. On to `COc1cc(C(=O)N(C2CC2)C2CC(=O)NC2=O)ccc1C` (stereo unspecified), for which the cytotoxicity at 10 µM is -3.58%. Regarding `Cc1nc(C)n(CC2CCCN2CCOc2ccc(C#N)cc2)n1` (stereo unspecified), the cytotoxicity at 10 µM was -10.1%. As to `CC(NC(=O)NCCCn1cncn1)c1ccccc1Cl` (stereo unspecified), the cytotoxicity at 10 µM stood at 3.01%.

With `Cc1nc(C(=O)N2CCCC(n3cncn3)C2)cs1` (stereo unspecified), the cytotoxicity at 10 µM worked out at 5.7%. On to `O=C1CCC2(CCC(NCc3ccc4c(c3)OCO4)CC2)N1` (stereo unspecified), for which the cytotoxicity at 10 µM turned out to be 1.97%. With `COCCNC(=O)[C@H]1C[C@H]2OCC[C@H]2N(Cc2ccoc2)C1`, the cytotoxicity at 10 µM was -75.7%. On to `O=C(CC1CCCC1)N1CCn2cc(Cn3cccn3)nc2C1`, for which the cytotoxicity at 10 µM is -75.4%. Regarding `O=C(c1ccoc1)N1CC[C@@H]2O[C@@H](COCCN3CCCC3)CC[C@@H]21`, the cytotoxicity at 10 µM was -89.7%.

As for `COCC(=O)N1CCn2c(CN3CCN(C)CC3)cnc2C1`, the cytotoxicity at 10 µM was -70%.

Take `Cc1ccc2c(n1)N(Cc1cccnc1)CCN(C(=O)C1CC1)C2`: the cytotoxicity at 10 µM is -61.7%. Consider `CCc1ccc(CN2CC[C@H]3[C@H]2CC(=O)N3Cc2cccc(C)n2)o1`, for which the cytotoxicity at 10 µM is -2.19%. For the compound `Cc1noc(CN2C[C@@H]3CC[C@H]2CN(C2Cc4ccccc4C2)C3)n1`, the cytotoxicity at 10 µM was found to be 3.3%. The value for `COc1ccc(-n2cc3nc(N4CCCC4)[nH]cc-3c2=O)cc1Cl` was 11.6%. Turning to `COC(=O)Cn1c(=O)[nH]c2cn(-c3ccc(F)cc3)c(=O)n21`, the cytotoxicity at 10 µM was 1.09%.
